Results as given in ChEMBL document CHEMBL1799960, “Diadenosine 5',5''-(boranated)polyphosphonate analogues as selective nucleotide pyrophosphatase/phosphodiesterase inhibitors” (J Med Chem, 2010).
Activity calls are given as the source filed them. The rule behind the calls is not given here.

Experiments:
[1] = target: T1, Ectonucleotide pyrophosphatase/phosphodiesterase family member 3 (Homo sapiens) (UniProt O14638); experiment: Inhibition of human NPP3 expressed in COS7 cells assessed as amount of inorganic phosphate released using ATP as the substrate at 100 uM after 15 mins by malachite green reagent method; assay type: cell-based; settings: COS-7
T1 sequence (whole entry): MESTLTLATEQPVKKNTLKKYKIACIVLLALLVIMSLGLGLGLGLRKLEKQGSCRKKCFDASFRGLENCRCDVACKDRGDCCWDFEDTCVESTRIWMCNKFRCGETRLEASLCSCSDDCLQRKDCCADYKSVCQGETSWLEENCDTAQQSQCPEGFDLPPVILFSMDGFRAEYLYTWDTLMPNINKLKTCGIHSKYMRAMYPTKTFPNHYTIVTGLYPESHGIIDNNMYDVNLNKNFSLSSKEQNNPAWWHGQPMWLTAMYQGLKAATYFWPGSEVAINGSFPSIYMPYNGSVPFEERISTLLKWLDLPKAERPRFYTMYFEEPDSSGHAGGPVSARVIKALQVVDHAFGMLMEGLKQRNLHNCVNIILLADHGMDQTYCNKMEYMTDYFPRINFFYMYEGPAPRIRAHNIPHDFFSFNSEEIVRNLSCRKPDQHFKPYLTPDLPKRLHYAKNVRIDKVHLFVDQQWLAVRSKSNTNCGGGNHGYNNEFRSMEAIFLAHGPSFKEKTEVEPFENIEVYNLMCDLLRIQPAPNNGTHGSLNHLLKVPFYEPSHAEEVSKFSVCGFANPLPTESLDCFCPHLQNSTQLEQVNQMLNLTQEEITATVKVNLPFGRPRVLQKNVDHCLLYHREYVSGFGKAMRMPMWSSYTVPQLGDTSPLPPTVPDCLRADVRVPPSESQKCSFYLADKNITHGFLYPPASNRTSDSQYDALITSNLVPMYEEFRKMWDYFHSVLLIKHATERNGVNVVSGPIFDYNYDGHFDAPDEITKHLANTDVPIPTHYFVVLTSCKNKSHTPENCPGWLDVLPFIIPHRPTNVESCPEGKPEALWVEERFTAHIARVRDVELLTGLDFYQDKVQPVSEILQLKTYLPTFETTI

[2] = target: T2, Ectonucleotide pyrophosphatase/phosphodiesterase family member 1 (Homo sapiens) (UniProt P22413); experiment: Inhibition of human NPP1 in human HT29 cells assessed as production of p-nitrophenol using pnp-TMP as the substrate […]; assay type: cell-based; settings: HT-29
T2 sequence (whole entry): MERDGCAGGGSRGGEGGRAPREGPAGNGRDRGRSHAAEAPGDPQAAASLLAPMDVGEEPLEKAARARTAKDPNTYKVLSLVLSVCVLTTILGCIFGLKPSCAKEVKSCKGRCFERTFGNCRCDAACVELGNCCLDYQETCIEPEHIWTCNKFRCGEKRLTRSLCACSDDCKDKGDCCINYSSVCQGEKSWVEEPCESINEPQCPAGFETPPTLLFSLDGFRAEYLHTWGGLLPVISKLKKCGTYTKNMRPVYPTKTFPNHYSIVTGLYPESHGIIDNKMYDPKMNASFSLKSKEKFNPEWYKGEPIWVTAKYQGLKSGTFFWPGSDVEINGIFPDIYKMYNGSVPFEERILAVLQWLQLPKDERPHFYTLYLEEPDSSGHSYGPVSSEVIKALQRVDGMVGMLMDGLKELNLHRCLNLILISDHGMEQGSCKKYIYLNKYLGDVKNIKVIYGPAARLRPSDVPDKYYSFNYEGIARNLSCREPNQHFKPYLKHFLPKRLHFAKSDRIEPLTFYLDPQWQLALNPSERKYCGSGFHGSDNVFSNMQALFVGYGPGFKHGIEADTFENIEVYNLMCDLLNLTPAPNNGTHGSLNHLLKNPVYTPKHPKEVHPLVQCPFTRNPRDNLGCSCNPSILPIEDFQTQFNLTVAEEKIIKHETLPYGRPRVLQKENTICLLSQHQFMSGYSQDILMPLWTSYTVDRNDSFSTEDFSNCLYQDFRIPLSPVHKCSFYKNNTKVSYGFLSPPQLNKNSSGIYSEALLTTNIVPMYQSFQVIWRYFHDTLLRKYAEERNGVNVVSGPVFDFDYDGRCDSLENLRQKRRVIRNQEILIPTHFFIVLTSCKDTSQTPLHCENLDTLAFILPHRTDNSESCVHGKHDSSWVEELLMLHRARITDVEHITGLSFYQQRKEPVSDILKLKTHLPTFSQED

P2Y purinoceptor 1 [3] = target: T3, P2Y purinoceptor 1 (Homo sapiens, UniProt P47900); experiment: Agonist activity at GFP tagged-human P2Y1 receptor expressed in human 1321N1 cells assessed as elevation in calcium level after 30 mins by fluorescence spectrophotometric analysis; assay type: functional, cell-based
T3 sequence (P47900 whole entry): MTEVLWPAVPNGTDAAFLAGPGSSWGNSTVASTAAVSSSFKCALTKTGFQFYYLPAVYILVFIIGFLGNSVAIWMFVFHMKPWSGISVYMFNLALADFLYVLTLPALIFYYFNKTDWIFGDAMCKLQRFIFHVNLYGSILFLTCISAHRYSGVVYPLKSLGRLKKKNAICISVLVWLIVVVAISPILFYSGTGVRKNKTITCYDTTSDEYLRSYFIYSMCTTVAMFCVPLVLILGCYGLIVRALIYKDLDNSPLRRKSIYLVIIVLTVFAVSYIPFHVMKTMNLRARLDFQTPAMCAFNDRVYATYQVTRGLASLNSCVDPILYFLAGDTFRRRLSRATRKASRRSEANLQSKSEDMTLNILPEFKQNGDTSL

P2Y purinoceptor 1 [4] = target: T3, P2Y purinoceptor 1; experiment: Ratio EC50 for ATP to compound for GFP tagged-human P2Y1 receptor expressed in human 1321N1 cells assessed as elevation in calcium level after 30 mins by fluorescence spectrophotometric analysis; assay type: functional, cell-based
[5] = target: 5'-nucleotidase (Homo sapiens) (UniProt P21589); experiment: Inhibition of human Ecto-5'-nucleotidase expressed in COS7 cells assessed as amount of inorganic phosphate released using AMP as the substrate at 100 uM after 15 mins by malachite green reagent method; settings: COS-7
Sequence of 5'-nucleotidase (Homo sapiens) (P21589 whole entry): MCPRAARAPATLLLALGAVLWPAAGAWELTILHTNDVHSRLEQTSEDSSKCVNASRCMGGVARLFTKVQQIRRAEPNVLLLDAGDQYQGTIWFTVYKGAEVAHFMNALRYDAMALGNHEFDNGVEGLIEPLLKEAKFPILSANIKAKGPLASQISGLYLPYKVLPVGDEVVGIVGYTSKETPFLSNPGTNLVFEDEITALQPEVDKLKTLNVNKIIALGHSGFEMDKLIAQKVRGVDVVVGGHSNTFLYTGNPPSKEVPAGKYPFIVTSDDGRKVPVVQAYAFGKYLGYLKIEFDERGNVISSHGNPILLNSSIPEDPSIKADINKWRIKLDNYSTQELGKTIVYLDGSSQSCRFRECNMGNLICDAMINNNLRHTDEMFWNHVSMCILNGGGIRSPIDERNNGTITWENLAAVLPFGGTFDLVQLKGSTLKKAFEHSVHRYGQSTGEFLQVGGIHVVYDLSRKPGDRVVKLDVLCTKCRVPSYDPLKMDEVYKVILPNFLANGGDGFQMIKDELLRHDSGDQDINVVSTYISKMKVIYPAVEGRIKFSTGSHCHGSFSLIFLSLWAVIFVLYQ

[6] = target: T4, Ectonucleoside triphosphate diphosphohydrolase 1 (Homo sapiens) (UniProt P49961); experiment: Activity of human NTPDase1 expressed in COS7 cells assessed as amount of inorganic phosphate released using ATP as the substrate at 100 uM after 15 mins by malachite green reagent method; assay type: cell-based; settings: COS-7
T4 sequence (whole entry): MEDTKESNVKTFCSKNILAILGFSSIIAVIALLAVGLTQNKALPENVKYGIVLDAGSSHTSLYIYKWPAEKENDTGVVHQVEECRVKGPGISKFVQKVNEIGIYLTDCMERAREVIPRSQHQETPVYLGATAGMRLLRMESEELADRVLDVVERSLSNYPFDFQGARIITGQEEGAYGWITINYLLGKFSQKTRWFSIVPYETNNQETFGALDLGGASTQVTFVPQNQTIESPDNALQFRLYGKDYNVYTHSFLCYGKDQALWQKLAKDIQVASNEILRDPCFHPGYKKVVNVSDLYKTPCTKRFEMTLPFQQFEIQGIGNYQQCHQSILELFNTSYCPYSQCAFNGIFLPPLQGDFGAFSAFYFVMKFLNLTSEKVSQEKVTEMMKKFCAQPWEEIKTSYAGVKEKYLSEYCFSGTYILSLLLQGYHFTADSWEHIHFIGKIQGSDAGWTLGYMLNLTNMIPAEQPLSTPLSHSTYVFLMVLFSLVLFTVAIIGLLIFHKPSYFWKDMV
Outline: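 Crude membrane-enriched protein extract of transiently transfected COS-7 cells, preincubated 3 min at 37 °C in Tris-Ringer buffer pH 7.3. Reaction started with 100 μM ATP, or with the analogue alone at 100 μM to test it as substrate. Stopped after 15 min with malachite green reagent; released Pi read at 630 nm. Mean ± SD, n = 3.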

| Structure (SMILES) | inhibition [1] [%] | inhibition [2] [%] | EC50 (P2Y purinoceptor 1 [3]) [µM] | Ratio EC50 (P2Y purinoceptor 1 [4]) | inhibition [5] | Activity [6] [%] |
| --- | --- | --- | --- | --- | --- | --- |
| BP(=O)(OP(=O)(O)CP(=O)(O)OC[C@H]1O[C@@H](n2cnc3c(N)ncnc32)C[C@@H]1O)OP(=O)(O)CP(=O)(O)OC[C@H]1O[C@@H](n2cnc3c(N)ncnc32)C[C@@H]1O | 65 | 90 | ≥ 30 | > 200 | inactive | – |
| Nc1ncnc2c1ncn2[C@@H]1O[C@H](COP(=O)(O)CP(=O)(O)OP(=O)(O)CP(=O)(O)OC[C@H]2O[C@@H](n3cnc4c(N)ncnc43)[C@H](O)[C@@H]2O)[C@@H](O)[C@H]1O | 65 | 80 | 9 | 60 | 90% | 1.5 |
| BP(=O)(OP(=O)(O)CP(=O)(O)OC[C@H]1O[C@@H](n2cnc3c(N)ncnc32)[C@H](O)[C@@H]1O)OP(=O)(O)CP(=O)(O)OC[C@H]1O[C@@H](n2cnc3c(N)ncnc32)[C@H](O)[C@@H]1O | 90 | 90 | 0.3 | 2 | inactive | 0.5 |
| Nc1ncnc2c1ncn2[C@H]1C[C@H](O)[C@@H](COP(=O)(O)CP(=O)(O)OP(=O)(O)CP(=O)(O)OC[C@H]2O[C@@H](n3cnc4c(N)ncnc43)C[C@@H]2O)O1 | 90 | 80 | 30 | 200 | 80% | 1.1 |
